Consider eleven compounds from ChEMBL document CHEMBL1671666, “Anti-human immunodeficiency virus activity, cross-resistance, cytotoxicity, and intracellular pharmacology of the 3'-azido-2',3'-dideoxypurine nucleosides” (Antimicrob Agents Chemother, 2009).

Data set [1] addresses Human immunodeficiency virus type 1 reverse transcriptase (Human immunodeficiency virus 1) (UniProt Q72547). The experiment in a line: Activity at HIV1 reverse transcriptase measured after 30 mins. In a few lines:
(§1)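 Pre-steady-state rapid quench with purified WT HIV-1 RT. Quenched with 0.5 M EDTA between 10 ms and 30 min. Products resolved on 7 M urea-16% polyacrylamide gels. Gives kpol and Kd; selectivity = (kpol/Kd)dNTP/(kpol/Kd)NRTI-TP. At least three independent experiments, mean ± SD.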

The target is the same in data set [2]. The experiment in a line: Ratio of Kpol to Kd for HIV1 reverse transcriptase. Put shortly: as §1
The target in data set [3] is Human immunodeficiency virus type 1 reverse transcriptase (Human immunodeficiency virus 1, UniProt Q72547). Nature of the data set: Binding affinity to HIV1 reverse transcriptase. Put shortly:
as §1

For data set [4], the target named is Human immunodeficiency virus type 1 reverse transcriptase (Human immunodeficiency virus 1) (UniProt Q72547). Nature of the data set: Selectivity, ratio of Kpol to Kd for dCTP to Kpol to Kd for compound at HIV1 reverse transcriptase. Put shortly: as §1
A short description of data set [5]: Half life in PHA-stimulated human PBMC after 12 hrs by LC-MS analysis. The class given is ADME, cell-based.
The target in data set [6] is Human immunodeficiency virus type 1 reverse transcriptase (Human immunodeficiency virus 1) (UniProt Q72547). Nature of the data set: Selectivity, ratio of Kpol to Kd for dGTP to Kpol to Kd for compound at HIV1 reverse transcriptase. In a few lines: as §1
The subject of another data set is PBMC. Nature of the data set: Drug level in PHA-stimulated human PBMC measured per 10^6 cells at 10 uM after 12 hrs by LC-MS analysis. The class given is ADME, cell-based. Put shortly:
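PHA-stimulated human PBMC (24-30 × 10⁶ cells) exposed to a range of nucleoside concentrations for 12 h at 37°C in 5% CO2. […] Triphosphate reported in pmol/10⁶ cells. At least three experiments, mean ± SD.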

The subject of data set [7] is Human immunodeficiency virus 1. Nature of the data set: Antiviral activity against HIV1 infected in human HeLa P4/R5 cells assessed as inhibition of viral replication. The note with it: Human immunodeficiency virus 1, HeLa. The class given is functional, organism-based. In a few lines: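 Single-cycle assay in P4/R5 HeLa cells carrying an HIV LTR-driven, Tat-activated β-galactosidase gene. Cells kept in phenol red-free DMEM with 10% FBS and 0.5 μg/ml puromycin. Virus stock titred on these cells by threefold endpoint dilution (Reed-Muench). At least three independent experiments.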

Data set [8] has as its system Human immunodeficiency virus 1. Nature of the data set: Antiviral activity against HIV1 infected in human MT2 cells assessed as inhibition of viral replication. The class given is functional, organism-based. Conditions: Human immunodeficiency virus 1, MT2.
Data set [9] has as its system Human immunodeficiency virus 1. Nature of the data set: Antiviral activity against HIV1 infected in human PBMC assessed as inhibition of viral replication. The class given is functional, organism-based. Put shortly: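 PBMC from healthy seronegative donors, isolated on a Ficoll-Hypaque gradient and stimulated with PHA for 2-3 days before infection. At least three independent experiments.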

Data set [10] deals with HepG2. The experiment in a line: Mitochondrial toxicity in human HepG2 cells assessed as percent lactic acid production at 10 uM after 14 days by real-time PCR relative to beta-actin DNA. In kind it is cell-based. Conditions: hepg2, 336 h. Put shortly:
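HepG2 cells cultured 14 days with 10 or 100 μM NRTI. Lactic acid quantified with a D-/L-lactic acid enzymatic test kit and expressed relative to β-actin DNA and to untreated control.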
For orientation: Real-time PCR tracks product formation cycle by cycle.

The next data set has as its system beta-actin DNA. Nature of the data set: Mitochondrial toxicity in human HepG2 cells assessed as percent inhibition of beta-actin DNA at 10 uM after 14 days by real-time PCR. The class given is cell-based. In a few lines:
(§2)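 Low-passage HepG2 cells seeded at 5,000 cells/well on collagen-coated plates and cultured 14 days with 10 or 100 μM NRTI. mtDNA and β-actin DNA quantified by real-time PCR in duplicate; mtDNA normalized to β-actin and expressed relative to untreated cells. At least two independent experiments; ranges given.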

The test system of the next data set is mitochondrial DNA. Nature of the data set: Mitochondrial toxicity in human HepG2 cells assessed as percent inhibition of mitochondrial DNA at 10 uM after 14 days by real-time PCR. In kind it is cell-based. In a few lines:
as §2

Data set [11] relates to HepG2. Nature of the data set: Mitochondrial toxicity in human HepG2 cells assessed as percent mitochondrial DNA production at 10 uM after 14 days by real-time PCR relative to control. The class given is cell-based. Conditions: hepg2, 336 h. Put shortly: as §2
Data set [12] has as its target Human immunodeficiency virus type 1 reverse transcriptase (Human immunodeficiency virus 1) (UniProt Q72547). The experiment in a line: Selectivity, ratio of Kpol to Kd for dATP to Kpol to Kd for compound at HIV1 reverse transcriptase. In a few lines:
as §1

Data set [13] has the same target. The experiment in a line: Selectivity, ratio of Kpol to Kd for TTP to Kpol to Kd for compound at HIV1 reverse transcriptase. In a few lines:
as §1

SMILES strings stand for the structures. Structures can show the parent of a compound that is named as a salt.

Broadly, the Kd is the constant that tells how readily two partners part at equilibrium. In turn, `Nc1ccn([C@H]2CC[C@@H](COP(=O)(O)OP(=O)(O)OP(=O)(O)O)O2)c(=O)n1` [DDCTP] yielded an Activity in [1] of 0.4 s⁻¹. The Ratio in data set [2] turned out to be 0.2 µM⁻¹ s⁻¹. Moreover, the Kd in data set [3] came to 2.7 µM. The Selectivity ratio in data set [4] was 6.7.

Broadly, the half-life is how long it takes for the measured level to halve. A low value points to fast loss. Turning to `[N-]=[N+]=N[C@H]1C[C@H](n2cnc3c(=O)[nH]c(N)nc32)O[C@@H]1COP(=O)(O)OP(=O)(O)OP(=O)(O)O`, the Activity in [1] came out at 4.8 s⁻¹. Further, the Ratio in data set [2] amounted to 1.7 µM⁻¹ s⁻¹. The compound also gave a half-life in [5] of 8.9 h. In addition, the affinity in data set [3], expressed as Kd, was 2.8 µM. The Selectivity ratio in data set [6] is 1.1.

With `[N-]=[N+]=N[C@H]1C[C@H](n2cnc3c(=O)[nH]c(N)nc32)O[C@@H]1CO`, the Drug uptake in the data set with PBMC worked out at 0.2 pmol.

As a reminder, the IC50 is the concentration that gives 50% inhibition. `Nc1nc(NC2CC2)c2ncn([C@H]3C=C[C@@H](CO)C3)c2n1` [ABACAVIR SULFATE]: the values for the IC50 in data set [7], in data set [8] and in data set [9] were 6.2 µM, 4.8 µM and 0.91 µM, respectively.

The inhibition is the percentage by which the read-out fell short of the control. For `Nc1ccn([C@H]2CC[C@@H](CO)O2)c(=O)n1` [ZALCITABINE], the IC50 in data set [7] was found to be 1.4 µM; in [8], 0.13 µM; in data set [9], 0.2 µM. Also, the Activity is 170% with HepG2 [10] and 0.3% in the data set on HepG2 [11]. Moreover, the inhibition at 336 h, 10 µM stood at 61.4% in the data set on beta-actin DNA and 99.9% with mitochondrial DNA.

In turn, `Nc1ccn([C@H]2C[C@H](O)[C@@H](COP(=O)(O)OP(=O)(O)OP(=O)(O)O)O2)c(=O)n1` had an Activity in data set [1] of 1.2 s⁻¹. The Ratio in [2] amounted to 1.1 µM⁻¹ s⁻¹.

In turn, `C[C@H](Cn1cnc2c(N)ncnc21)OCP(=O)(O)OP(=O)(O)OP(=O)(O)O` gave an Activity in [1] of 6.2 s⁻¹. Also, in data set [2], the Ratio came to 1.4 µM⁻¹ s⁻¹. Also, the Selectivity ratio in [12] was determined as 5.3. The compound also showed a Kd in [3] of 4.3 µM.

`Nc1ncnc2c1ncn2[C@H]1C[C@H](O)[C@@H](COP(=O)(O)OP(=O)(O)OP(=O)(O)O)O1` returned an Activity in data set [1] of 24.4 s⁻¹. Also, the Ratio in [2] was found to be 7.6 µM⁻¹ s⁻¹. In data set [3], this compound had a Kd of 3.2 µM.

In turn, `Cc1cn([C@H]2C[C@H](N=[N+]=[N-])[C@@H](COP(=O)(O)OP(=O)(O)OP(=O)(O)O)O2)c(=O)[nH]c1=O` gave an Activity in [1] of 8.8 s⁻¹. The Ratio in [2] is 4.4 µM⁻¹ s⁻¹. Further, the Selectivity ratio in [13] was 1.

In the case of `Nc1nc(=O)n([C@@H]2CS[C@H](CO)O2)cc1F` [EMTRICITABINE], the IC50 in data set [7] was 0.17 µM; in [8], 0.044 µM; in data set [9] it was 0.001 µM.

`Cc1cn([C@H]2C=C[C@@H](CO)O2)c(=O)[nH]c1=O` [STAVUDINE]: the IC50 in [7] is 5.7 µM; in data set [8], 1.9 µM; in [9], 0.1 µM.
